From ChEMBL document CHEMBL5252510, “A Novel Potent Oral Series of VEGFR2 Inhibitors Abrogate Tumor Growth by Inhibiting Angiogenesis” (J Med Chem, 2016)
Active and inactive are the calls of the source. The rule behind the calls is not given here.

Legend:
[1] = Half life in Sprague-Dawley rat at 50 mg/kg, po measured upto 24 hrs by HPLC/UV analysis; format: ADME, organism-based; details: in vivo
Method in brief: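 Female Sprague Dawley rats, 8 weeks old, catheterized. Oral suspension in 0.5 % carboxymethyl cellulose at 50 mg/kg, n=3. Bioavailability taken against 3 mg/kg iv. Plasma sampled 5 min–24 h. Cmax and AUC(0–∞) dose-normalized.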

[2] = biological target: T1, Proto-oncogene tyrosine-protein kinase receptor Ret (Homo sapiens, UniProt P07949); assay: Inhibition of RET (unknown origin) autophosphorylation expressed in mouse NIH3T3 cells by ELISA-based assay; format: cell-based
Method in brief: (§1)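 Cells were stimulated with the respective ligand. Receptor tyrosine kinase autophosphorylation in the presence of compound was quantified by ELISA.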

Mus musculus [3] = assay: Protection against VEGF-induced vessel extravasation in FVB mouse at 3 mg/kg pre-administrated for 2 to 48 hrs followed by evans-blue administration for 30 mins and measured 30 mins after dog VEGF164 addition; format: functional, organism-based; details: time 3-49 hrs
Method in brief: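 Female FVB mice (18–20 g), 3–4 per group. Oral 3 mg/kg at 48, 24 or 8 h before sacrifice. Evans blue 0.5 % (200 µl) given i.v. in the tail vein. 30 min later, 2 µL dog VEGF164 (10 ng/µL) injected intradermally into the ear pinna. Dye extravasation quantified by a computer-assisted system.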

Mus musculus [4] = assay: Anti-angiogenesis activity in FVB mouse model assessed as inhibition of VEGF-induced tissue TIE-2 level at 0.3 mg/kg, po qd treated for 4 to 6 hrs prior to chamber implantation and continuing for 4 days measured after 24 hrs post last dose by ELISA analysis; format: functional, organism-based; details: time 5.0 day
Method in brief: (§2)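 Female FVB mice (18-20 g), porous chambers with VEGF (2 μg/mL) in 0.8 % w/v agar containing heparin 20 U/mL implanted s.c. in flank; compound p.o. once daily in 100 % PEG200 (5 mL/kg) from 4-6 h before implantation for 4 days; tissue removed 24 h after last dose, weighed, lysate assayed for TIE-2 by sandwich ELISA; n=6 per dose, mean ± SEM.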

[5] = Tmax in OFA rat at 3 mg/kg, po measured upto 24 hrs by HPLC/UV analysis; format: ADME, organism-based; details: in vivo
Method in brief: (§3)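 Female OFA rats, femoral artery/vein catheterized and recovered 96 h. Oral gavage of a micronized suspension in 0.5 % carboxymethyl cellulose at 25 or 3 mg/kg. Bioavailability taken against femoral-vein iv dosing. Plasma sampled 5 min–24 h (9 time points).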

[6] = biological target: T1, Proto-oncogene tyrosine-protein kinase receptor Ret; assay: Inhibition of human recombinant GST-fused RET expressed in baculovirus expression system using poly-Glu-Tyr (4:1) as substrate measured after 10 mins in presence of gamma-[33P]-ATP by scintillation counting analysis
Method in brief: (§4)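 GST-fused kinase domains were expressed in baculovirus and purified on glutathione-Sepharose. 10 min at ambient temperature, stopped with EDTA. Filter binding and scintillation counting. IC50 by linear regression of percent inhibition.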

[7] = biological target: Angiopoietin-1 receptor (Homo sapiens) (UniProt Q02763); assay: Inhibition of human recombinant GST-fused TIE2 expressed in baculovirus expression system using poly-Glu-Tyr (4:1) as substrate measured after 10 mins in presence of gamma-[33P]-ATP by scintillation counting analysis; method in brief: as §4
Mus musculus [8] = assay: Anti-angiogenesis activity in FVB mouse model assessed as inhibition of VEGF-induced tissue weight at 0.3 mg/kg, po qd treated for 4 to 6 hrs prior to chamber implantation and continuing for 4 days measured after 24 hrs post last dose; format: functional, organism-based; details: time 5.0 day; method in brief: as §2
[9] = biological target: Insulin-like growth factor 1 receptor (Homo sapiens, UniProt P08069); assay: Inhibition of IGF1R (unknown origin) autophosphorylation expressed in […] by ELISA-based assay; format: cell-based; method in brief: as §1
[10] = Half life in OFA rat at 3 mg/kg, po measured upto 24 hrs by HPLC/UV analysis; format: ADME, organism-based; details: in vivo; method in brief: as §3
[11] = biological target: Serine/threonine-protein kinase B-raf (Homo sapiens) (UniProt P15056); assay: Inhibition of human recombinant GST-fused BRAF expressed in baculovirus expression system using poly-Glu-Tyr (4:1) as substrate measured after 10 mins in presence of gamma-[33P]-ATP by scintillation counting analysis; method in brief: as §4
[12] = biological target: Vascular endothelial growth factor receptor 2 (Homo sapiens, UniProt P35968); assay: Inhibition of human recombinant GST-fused VEGFR2 kinase domain transphosphorylation expressed in baculovirus expression system using poly-Glu-Tyr (4:1) as substrate measured after 10 mins in presence of gamma-[33P]-ATP by scintillation counting analysis
Insulin receptor = Insulin receptor (Homo sapiens, UniProt P06213); assay: Inhibition of INSR (unknown origin) autophosphorylation expressed in […] by ELISA-based assay; format: cell-based; method in brief: as §1
[13] = Dose normalized AUC(0 to infinity) in OFA rat at 25 mg/kg, po measured upto 24 hrs by HPLC/UV analysis; format: ADME, organism-based; details: in vivo; method in brief: as §3
[14] = biological target: RAF proto-oncogene serine/threonine-protein kinase (Homo sapiens) (UniProt P04049); assay: Inhibition of human recombinant GST-fused cRAF expressed in baculovirus expression system using poly-Glu-Tyr (4:1) as substrate measured after 10 mins in presence of gamma-[33P]-ATP by scintillation counting analysis; method in brief: as §4
[15] = Oral bioavailability in OFA rat at 25 mg/kg measured upto 24 hrs by HPLC/UV analysis; format: ADME, organism-based; details: in vivo; method in brief: as §3
Mus musculus [16] = organism: Mus musculus; assay: Antiangiogenic activity in C57BL/6jNpa mouse harbouring mouse B16-BL6 cells assessed as reduction in K-trans level by measuring T/C ratio measured after 3 days by DCE-MRI assay; format: functional; details: time 3 day
Method in brief: (§5)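 C57BL/6JNpa mice bearing B16/BL6 cervical lymph-node metastases, at least 8 per group, anaesthetized and given contrast agent; DCE-MRI Ktrans and iAUEC (permeability) and Vp (plasma volume) measured before and again after daily treatment; change per mouse recorded, mean ± SEM, one-way ANOVA with Holm-Sidak comparisons versus vehicle.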

Mus musculus [17] = organism: Mus musculus; assay: Antiangiogenic activity in C57BL/6jNpa mouse harbouring mouse B16-BL6 cells assessed as reduction in tumor plasma volume measured after 3 days by DCE-MRI assay relative to control; format: functional; set-up: scale not given: the % may be the effect or the level left; details: time 3 day; method in brief: as §5
B16-BL6 = assay: Antitumor activity against mouse B16-BL6 cells implanted in C57BL/6jNpa mouse assessed as primary tumor growth inhibition at 3 mg/kg, po qd administered every 2 days started on day 7 post implantation measured after 21 days; format: functional, organism-based; details: time 7-21 day
Method in brief: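 Female C57BL/6JNpa mice, 50000 B16/BL6 cells intradermally in both ear pinnae; primary tumor area (mm²) imaged days 7, 14, 21; randomized day 7 into groups of 5-6, oral dosing in PEG200 or PEG300 vehicle daily (or every 2 days) for 14 days; day 21 cervical lymph nodes weighed, metastasis lysates assayed for TIE-2 by ELISA; T/C ratios.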

BN472 cell = assay: Antitumor activity against rat BN472 cell implanted in Brown-Norway rat assessed as reduction in perfused blood vessels at 3 mg/kg, po qd measured upto 14 days by Hoechst staining based microscopic analysis; format: functional, organism-based; details: time <= 14.0 day
Method in brief: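 BN472-bearing Brown-Norway rats dosed orally; Hoechst dye i.v. shortly before sacrifice to mark perfused vessels; tumors cryosectioned at 10 micron, blocked in 10 % goat serum/0.1 % Triton X-100, stained with rabbit anti-Ki67 (1:200) or anti-caspase 3 (1:10) and fluorescent secondary antibodies; fluorescence microscopy.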

Structure (SMILES) | half-life [1] | IC50 [2] | Activity (Mus musculus [3]) | Activity (Mus musculus [4]) | Tmax [5] | inhibition [6] | inhibition [7] | Activity (Mus musculus [8]) | IC50 [9] | half-life [10] | inhibition [11] | IC50 [12] | IC50 (Insulin receptor) | AUC/dose [13] | inhibition [14] | bioavailability [15] | T/C (Mus musculus [16]) | Activity (Mus musculus [17]) | Activity (B16-BL6) | Activity (BN472 cell)
Nc1cc(Oc2ccc3c(C(=O)Nc4cccc(C(F)(F)F)c4)cccc3c2)ncn1 | 10.1 h | – | – | – | – | – | – | – | – | – | – | – | – | – | – | – | – | – | – | –
O=C(Nc1cccc(C(F)(F)F)c1)c1cccc2cc(Oc3cc(CO)ncn3)ccc12 [BFH-772] | – | 30 nM | Active | Active | 2 h | Active | Active | Active | > 500 nM | 4.1 h | Active | 2.7 nM | > 500 nM | – | – | – | – | – | – | –
Nc1nccc(Oc2ccc3c(C(=O)Nc4cccc(C(F)(F)F)c4)cccc3c2)n1 | – | 30 nM | – | – | – | Active | Active | – | > 500 nM | – | Active | 9 nM | > 500 nM | 1.22 µmol·h/L | Active | 35% | – | – | – | –
Nc1nccc(Oc2ccc3c(C(=O)Nc4ccc(F)c(C(F)(F)F)c4)cccc3c2)n1 | 4.5 h | – | Active | Active | – | – | – | Active | – | – | – | – | – | – | – | – | 0.39 | 65% | Active | Active
